OX1R antag-1 = human HCRTR1 antagonism. O43613. CHO/OX1R cells, Fluo-8 calcium fluorescence, orexin A. inhibition, % at 5 µM. 330,000 tested, 0.43% active;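 active = inhibition above its plate's threshold, mean inhibition of all tested compounds on the plate plus 3 SD, cut at about 37% in these data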
Target sequence (O43613 whole entry, looked up): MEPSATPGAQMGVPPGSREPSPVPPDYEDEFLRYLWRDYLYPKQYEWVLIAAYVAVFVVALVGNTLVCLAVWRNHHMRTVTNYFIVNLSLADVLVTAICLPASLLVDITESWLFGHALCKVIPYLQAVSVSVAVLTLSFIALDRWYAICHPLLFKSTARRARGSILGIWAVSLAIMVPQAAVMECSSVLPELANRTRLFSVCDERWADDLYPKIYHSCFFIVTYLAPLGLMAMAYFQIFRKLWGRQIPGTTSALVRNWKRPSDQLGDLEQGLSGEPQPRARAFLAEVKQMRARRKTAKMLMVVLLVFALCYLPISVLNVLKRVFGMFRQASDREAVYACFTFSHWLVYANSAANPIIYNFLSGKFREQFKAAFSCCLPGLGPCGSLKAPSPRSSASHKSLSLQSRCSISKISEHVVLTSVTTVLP
OXTR ag = activates the human oxytocin receptor. P30559. CHO-OTR cells, Fluo-8 calcium fluorescence; normalized: DMSO 0%, oxytocin 100%. activation, % at 3 µM. 320,000 tested, 0.32% active;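 active = activation above the mean of all tested compounds plus 3 SD, cutoff set per screening run, cut at about 20% in these data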;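 also: peak over basal fluorescence ratio from a 100 s FLIPR kinetic read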
OX1R antag-2 = blocks the human orexin 1 receptor | inhibition, % at 6.6 µM | 330,000 tested, 1.8% active | O43613 | OX1R-expressing cells, FRET antagonist read-out; in the data active = inhibition mostly above about 38%, no sharp cut-off; inactive = mostly below about 40%
V1aR counter = activates human V1a receptor in oxytocin agonist counter-screen. P37288. CHO-V1R cells, Fluo-8 calcium fluorescence, agonist mode; 0% DMSO, 100% 3 nM vasopressin. 320,000 tested, 0.25% active. activation, % at 3 µM;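 active = activation above the mean activation of all tested compounds plus 3 SD, per screening run, cut at about 20% in these data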;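 also: signal is peak over basal fluorescence ratio across a 100 second FLIPR read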
CHO parental Ca = counter-screen for OX1R antagonists: effect in parental CHO cells. parental CHO-K1, ATP-induced calcium, Fluo-8 fluorescence. inhibition, % at 5.6 µM. 330,000 tested, 0.63% active;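 active = inhibition above that plate's mean sample inhibition plus 3 SD, cut at about 26% in these data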
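Test system: untransfected parental CHO cell line; also added: ATP stimulus; dosing: 5.6 µM, single dose; signal: calcium-sensitive Fluo-8 fluorescence; measure: percent inhibition of ATP-evoked calcium rise, normalized to controls; benchmarks: low control ATP plus DMSO, high control DMSO only; replication: one well per compound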
OXTR potentiate = potentiates the human oxytocin receptor response; 320,000 tested, 0.061% active; AID 2445; activation, % at 3 µM; CHO-OTR cells, Fluo-8 calcium fluorescence, potentiator mode; 0% = oxytocin EC15, 100% = EC100; P30559;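 active = activation above that plate's cutoff, the mean activation of tested compounds plus 3 SD, cut at about 6.6% in these data, passing the limit was not always enough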
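Material: CHO-OTR cells, human receptor; compound dosing: single dose, 3.0 µM nominal final compound concentration; schedule: 6 min compound pre-incubation at room temperature, 100 s kinetic read; measured by: kinetic Fluo-8 calcium fluorescence; read-out basis: % activation vs EC15 and EC100 oxytocin; controls: EC15 oxytocin alone as 0%, 75 nM oxytocin as 100%; replicates: singlicate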
OX1R HTRF confirm = confirmation of human orexin 1 receptor antagonists, HTRF format; OX1R-expressing cells, HTRF antagonist assay; shares compounds with OX1R antag-2; inhibition, % at 6.6 µM; 1,800 tested, 49% active; in the data active = inhibition above about 55%;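 also: CHO cells expressing OX1R stimulated with orexin A at about EC80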
CHO-K1 HTRF = counter-screen for OX1R antagonists: effect in parental CHO-K1 cells; HTRF counterscreen; AID 493232; 1,800 tested, 48% active; inhibition, % at 6.6 µM; shares compounds with OX1R antag-2; in the data active = inhibition above about 17%
Large screens that a line does not name were inactive (follow-up assays come after a bar, where shown). Rows were chosen to be rich in hits. Some 2.7% of all compounds tested hit in one or more screens of this group.

COc1ccc2[nH]c3c(c2c1)CCN1C(=O)C(CC(=O)NCc2cccc(C(F)(F)F)c2)C[C@H](C(=O)N(C(C)C)C(C)C)[C@@]31C (stereo partly specified)	none (no result: OXTR ag, V1aR counter, OXTR potentiate)
COc1ccc(CCC(=O)NC(C)c2ccccc2)cc1OC (stereo unspecified)	none
O=C(/C=C/c1ccco1)OCC(=O)c1ccc(OC(F)F)cc1	none
Cc1ccc2nc(Nc3ccccc3)c(/C=N/O)c(=O)n2c1	OX1R antag-2 98.0 | OX1R HTRF confirm 62.3 | CHO-K1 HTRF inactive
O=C(N/N=C/c1c(Cl)[nH]c2ccccc12)c1ccc2c(c1)OCCO2	OX1R antag-2 79 | OX1R HTRF confirm 86 | CHO-K1 HTRF inactive
CCOC(=O)c1ccc(NC(=O)Cn2ncc(Cl)c(Cl)c2=O)cc1	none
CCOc1ccc2c(c1)S/C(=C\c1cccs1)C(=O)N2	OX1R antag-2 81 | OX1R HTRF confirm 72 | CHO-K1 HTRF inactive
CCN1CCN(c2ccc([N+](=O)[O-])cc2S(=O)(=O)N2CCOCC2)CC1	OX1R antag-2 145 | OX1R HTRF confirm inactive | CHO-K1 HTRF 44
O=C(CN1C(=O)S/C(=C/c2cc(Br)cs2)C1=O)N1CCOCC1	none
CCN(CC(=O)Nc1ccccc1OC)C(=O)COc1ccc2ccccc2c1	OX1R antag-2 97 | OX1R HTRF confirm 66 | CHO-K1 HTRF inactive
COc1cccc2[nH]c3c(N4CCCCC4)ncnc3c12	none
CCC(C)NC(=O)C(NS(=O)(=O)c1cccc2nsnc12)c1ccccc1 (stereo unspecified)	none
CC(c1ccco1)N(C(=O)c1ccccc1NS(=O)(=O)c1ccc(Cl)c([N+](=O)[O-])c1)c1ccccn1 (stereo unspecified)	OX1R antag-2 98 | OX1R HTRF confirm inactive | CHO-K1 HTRF inactive
CCS(=O)(=O)c1ccc(Sc2nncn2C)c([N+](=O)[O-])c1	OX1R antag-2 96 | OX1R HTRF confirm inactive | CHO-K1 HTRF 51
Cc1ccc(S(=O)(=O)N2CCN(C(=O)COC(=O)c3ccc(Cl)nc3)CC2)c(C)c1	none
N/C(=N\OC(=O)c1cccc([N+](=O)[O-])c1)c1ccccn1	OX1R antag-2 96.5 | OX1R HTRF confirm inactive | CHO-K1 HTRF 37.7
COC(=O)c1ccc2nc(Nc3nc4ccc(F)cc4s3)sc2c1	none
O=C1C(Cl)=C(NCCCO)C(=O)c2ccccc21	OX1R antag-2 active | OX1R HTRF confirm 67.4 | CHO-K1 HTRF 104.1
COCCn1c(SCC(=O)Nc2nc3ccccc3s2)nnc1-c1ccoc1C	OX1R antag-2 81 | OX1R HTRF confirm inactive | CHO-K1 HTRF inactive
Cc1ccc2cc3cc(C(=O)NCCCN4CCCCCC4)oc3nc2c1	OX1R antag-2 82 | OX1R HTRF confirm inactive | CHO-K1 HTRF 36
CCOc1ccc(NS(=O)(=O)c2ccc(C(=O)NCc3ccncc3)cc2)cc1	none
OCC[C@@H]1C[C@@H](O)[C@H](O)[C@@]2(Cc3ccccc3O2)O1	none
CC(=O)N1CCN(c2ccc(C(N)=O)cc2[N+](=O)[O-])CC1	OX1R antag-2 81 | OX1R HTRF confirm inactive | CHO-K1 HTRF 30
O=C(Nc1ccc(Cl)cc1)Nc1nc(-c2ccccc2)cs1	none
OCc1cn(-c2ccccc2)nc1-c1cc2ccccc2o1	OX1R antag-2 81 | OX1R HTRF confirm inactive | CHO-K1 HTRF inactive
CCN(CC(=O)Nc1ccccc1C(F)(F)F)C(=O)CCc1nc2ccccc2c(=O)[nH]1	OX1R antag-2 82 | OX1R HTRF confirm inactive | CHO-K1 HTRF inactive
COc1ccc(N=NC2=C(O)CC(C)(C)CC2=O)cc1	OX1R antag-2 102 | OX1R HTRF confirm inactive | CHO-K1 HTRF 28
Cc1cc(C)n2nc(C(=O)OCC(=O)N(C)C3CCS(=O)(=O)C3)nc2n1 (stereo unspecified)	none
Cc1ccc(NC(=O)c2ccc(NCCCN3CCOCC3)c([N+](=O)[O-])c2)cc1Cl	none
CCCn1c(/C=C/c2cc[n+](C)cc2)nc2ccccc21	OX1R antag-2 77.9 | OX1R HTRF confirm inactive | CHO-K1 HTRF 47.3
CCCCN1C(=O)C(=O)N(CC(=O)NC2CCCc3ccccc32)C1=O (stereo unspecified)	none
Cc1nc(-c2ccc([N+](=O)[O-])cc2)sc1C(=O)O	OX1R antag-2 156 | OX1R HTRF confirm inactive | CHO-K1 HTRF 76
O=C(Nc1ccc([N+](=O)[O-])cc1)C(=O)Nc1cccc(C(=O)O)c1	OX1R antag-2 79 | OX1R HTRF confirm inactive | CHO-K1 HTRF 32
Cc1ccc(Sc2ccc(NC(=O)CCN3C(=O)NC4(CCCC4)C3=O)cc2)c(C)c1	none
CC(C)(C)n1cnnc1Sc1ncccc1[N+](=O)[O-]	OX1R antag-2 85 | OX1R HTRF confirm inactive | CHO-K1 HTRF 29
Cc1cc[n+](CC(=O)c2cc3ccccc3oc2=O)cc1	OX1R antag-2 78 | OX1R HTRF confirm 69 | CHO-K1 HTRF 86
N#Cc1c(Nc2ccccc2)c(/C=N/N=C/c2ccccc2)c[nH]c1=O	none
COC(=O)[C@H](CC(C)C)NS(=O)(=O)c1ccccc1	none
Cc1cccn2cc(CNC(=O)C3CCCCC3)nc12	none
CC(=O)N(/N=C1\Sc2ccccc2C1=O)c1cccc(C)c1	OX1R antag-2 105 | OX1R HTRF confirm inactive | CHO-K1 HTRF inactive
CCN(CC)C(=O)CSc1nnc2nnc3cc(Cl)ccc3n12	OX1R antag-2 108 | OX1R HTRF confirm 70 | CHO-K1 HTRF 126
O=C(Nc1ccc(O)c(-c2nc3ccccc3s2)c1)C1=COCCO1	OX1R antag-2 88 | OX1R HTRF confirm inactive | CHO-K1 HTRF inactive
Nc1ccc(S(=O)(=O)N2CCc3ccccc32)cc1	none
O=C1c2ccccc2C(=O)c2c1cccc2N1CCOCC1	OX1R antag-2 81 | OX1R HTRF confirm inactive | CHO-K1 HTRF 34
COc1ccc(/C=N/NC(=O)c2cc(C)on2)c2ccccc12	OX1R antag-2 86.7 | OX1R HTRF confirm 64.8 | CHO-K1 HTRF inactive
CCCn1cnc2cc(NC(=O)c3ccco3)ccc21	OX1R antag-2 93.9 | OX1R HTRF confirm inactive | CHO-K1 HTRF inactive
COC(=O)Cn1ncc(N(C)Cc2ccccc2)c(Cl)c1=O	none
COc1ccc(NC(=O)c2ccc(Br)o2)c([N+](=O)[O-])c1	none
O=C(/C=C1\NC2(CCCC2)Cc2ccccc21)C(=O)N/N=C/c1ccccc1O	OX1R antag-2 82 | OX1R HTRF confirm inactive | CHO-K1 HTRF inactive
C[C@@H](C(=O)OCC(=O)c1ccc(F)c(F)c1)N1C(=O)C2CCCCC2C1=O (stereo partly specified)	none
